From ChEMBL document CHEMBL1165965, “Synthesis and structure-activity relationships of 1,2,3,4-tetrahydropyrido[2,3-b]pyrazines as potent and selective inhibitors of the anaplastic lymphoma kinase” (Bioorg Med Chem, 2010) come the findings set out here.

Molecules are shown by their SMILES. Bounds are passed on as bounds.

Assay [1] relates to T1, Receptor-type tyrosine-protein kinase FLT3 (Homo sapiens), P36888 [K663Q].
T1 sequence (whole entry): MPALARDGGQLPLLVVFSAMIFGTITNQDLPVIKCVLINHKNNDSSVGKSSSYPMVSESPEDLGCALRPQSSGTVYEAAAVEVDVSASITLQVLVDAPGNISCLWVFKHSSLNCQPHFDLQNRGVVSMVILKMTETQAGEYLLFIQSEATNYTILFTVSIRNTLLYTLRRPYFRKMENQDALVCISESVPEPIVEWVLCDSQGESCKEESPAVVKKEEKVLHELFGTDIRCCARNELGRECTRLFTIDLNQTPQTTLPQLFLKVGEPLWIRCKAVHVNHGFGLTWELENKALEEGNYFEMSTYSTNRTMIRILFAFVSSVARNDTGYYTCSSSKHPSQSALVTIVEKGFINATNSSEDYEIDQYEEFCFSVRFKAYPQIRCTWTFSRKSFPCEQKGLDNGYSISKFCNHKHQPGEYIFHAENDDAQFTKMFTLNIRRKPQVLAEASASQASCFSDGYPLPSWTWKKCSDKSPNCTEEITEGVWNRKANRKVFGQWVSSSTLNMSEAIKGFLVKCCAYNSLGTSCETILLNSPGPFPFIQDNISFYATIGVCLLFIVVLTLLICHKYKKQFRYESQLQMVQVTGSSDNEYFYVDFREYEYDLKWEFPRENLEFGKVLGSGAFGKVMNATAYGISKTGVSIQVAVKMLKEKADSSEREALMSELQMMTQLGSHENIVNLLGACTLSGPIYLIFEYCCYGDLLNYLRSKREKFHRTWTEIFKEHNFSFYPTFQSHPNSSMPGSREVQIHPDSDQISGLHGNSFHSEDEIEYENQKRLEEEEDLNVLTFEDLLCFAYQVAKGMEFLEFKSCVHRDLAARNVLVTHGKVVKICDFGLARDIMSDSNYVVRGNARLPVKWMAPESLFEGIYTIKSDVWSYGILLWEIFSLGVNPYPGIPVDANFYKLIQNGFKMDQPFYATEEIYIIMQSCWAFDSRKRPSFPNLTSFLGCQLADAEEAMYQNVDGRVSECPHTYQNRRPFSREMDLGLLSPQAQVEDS
Description: Inhibition of FLT3 K663Q mutant at 1 uM.

For assay [2], the target named is Ribosomal protein S6 kinase alpha-2 (Homo sapiens) (UniProt Q15349). Put plainly: Inhibition of RPS6KA2 N-terminal domain1 at 1 uM.
Sequence of Ribosomal protein S6 kinase alpha-2 (Homo sapiens) (Q15349 whole entry, the tested form may be a part): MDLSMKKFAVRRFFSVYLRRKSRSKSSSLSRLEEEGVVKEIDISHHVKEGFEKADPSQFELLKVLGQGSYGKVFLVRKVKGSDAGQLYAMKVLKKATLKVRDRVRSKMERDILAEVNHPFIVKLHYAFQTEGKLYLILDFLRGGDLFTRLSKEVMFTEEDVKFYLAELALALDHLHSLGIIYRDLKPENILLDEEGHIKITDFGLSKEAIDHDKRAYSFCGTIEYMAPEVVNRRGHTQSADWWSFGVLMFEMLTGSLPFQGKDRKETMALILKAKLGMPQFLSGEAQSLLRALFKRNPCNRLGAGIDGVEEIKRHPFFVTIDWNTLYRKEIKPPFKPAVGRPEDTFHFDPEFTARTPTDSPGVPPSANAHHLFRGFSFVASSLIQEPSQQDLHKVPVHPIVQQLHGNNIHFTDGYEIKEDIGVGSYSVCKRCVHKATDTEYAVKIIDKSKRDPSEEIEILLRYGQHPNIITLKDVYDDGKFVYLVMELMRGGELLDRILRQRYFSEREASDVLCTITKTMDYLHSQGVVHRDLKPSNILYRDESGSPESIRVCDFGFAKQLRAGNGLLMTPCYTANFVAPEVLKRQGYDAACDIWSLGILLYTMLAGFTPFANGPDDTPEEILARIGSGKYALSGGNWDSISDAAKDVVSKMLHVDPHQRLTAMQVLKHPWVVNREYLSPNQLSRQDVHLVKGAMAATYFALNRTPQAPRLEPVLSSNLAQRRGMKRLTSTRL
The target in assay [3] is Serine/threonine-protein kinase 35 (Homo sapiens) (UniProt Q8TDR2). Put plainly: Inhibition of STK35 at 1 uM.
Sequence of Serine/threonine-protein kinase 35 (Homo sapiens) (Q8TDR2 whole entry): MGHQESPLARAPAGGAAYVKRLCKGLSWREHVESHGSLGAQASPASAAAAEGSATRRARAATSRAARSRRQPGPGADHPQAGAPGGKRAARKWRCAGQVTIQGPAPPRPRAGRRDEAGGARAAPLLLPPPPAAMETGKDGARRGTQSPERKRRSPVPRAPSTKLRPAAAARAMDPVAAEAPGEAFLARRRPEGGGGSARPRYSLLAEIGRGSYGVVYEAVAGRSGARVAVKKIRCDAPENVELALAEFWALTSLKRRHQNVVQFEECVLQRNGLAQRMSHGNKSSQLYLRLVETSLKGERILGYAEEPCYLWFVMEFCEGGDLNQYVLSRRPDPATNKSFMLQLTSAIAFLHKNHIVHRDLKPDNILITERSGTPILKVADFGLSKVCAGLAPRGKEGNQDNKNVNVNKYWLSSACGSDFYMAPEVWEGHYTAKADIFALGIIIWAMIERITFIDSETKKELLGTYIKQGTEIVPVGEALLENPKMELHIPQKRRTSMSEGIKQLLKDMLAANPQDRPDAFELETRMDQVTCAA
Assay [4] deals with Casein kinase II subunit alpha (Homo sapiens) (UniProt P68400). Put plainly: Inhibition of CSNK2A1 at 1 uM. The procedure, abridged: (§1)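 Single-concentration screen using Ambit Bioscience KINOMEscan technology across a panel of 250–400 kinases. Per-kinase inhibition from this screen was summarized as S(90), the fraction of kinases inhibited by more than 90%.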
Sequence of Casein kinase II subunit alpha (Homo sapiens) (P68400 whole entry, looked up): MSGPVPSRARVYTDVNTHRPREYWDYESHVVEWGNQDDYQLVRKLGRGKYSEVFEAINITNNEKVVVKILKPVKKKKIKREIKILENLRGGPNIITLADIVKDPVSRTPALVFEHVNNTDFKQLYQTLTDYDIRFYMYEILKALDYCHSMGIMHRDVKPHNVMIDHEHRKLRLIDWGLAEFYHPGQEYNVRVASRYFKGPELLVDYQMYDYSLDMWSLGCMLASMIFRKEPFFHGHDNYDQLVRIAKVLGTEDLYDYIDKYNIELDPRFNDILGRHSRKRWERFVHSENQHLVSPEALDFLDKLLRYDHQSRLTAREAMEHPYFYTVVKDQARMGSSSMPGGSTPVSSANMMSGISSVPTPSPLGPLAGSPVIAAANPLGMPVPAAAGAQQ
Assay [5] concerns the target Fibroblast growth factor receptor 2 (Homo sapiens) (UniProt P21802). Put plainly: Inhibition of FGFR2 at 1 uM. The method in brief:
as §1

For assay [6], the target named is Proto-oncogene tyrosine-protein kinase receptor Ret (Homo sapiens) (UniProt P07949). Description: Inhibition of RET at 1 uM.
Sequence of Proto-oncogene tyrosine-protein kinase receptor Ret (Homo sapiens) (P07949 whole entry): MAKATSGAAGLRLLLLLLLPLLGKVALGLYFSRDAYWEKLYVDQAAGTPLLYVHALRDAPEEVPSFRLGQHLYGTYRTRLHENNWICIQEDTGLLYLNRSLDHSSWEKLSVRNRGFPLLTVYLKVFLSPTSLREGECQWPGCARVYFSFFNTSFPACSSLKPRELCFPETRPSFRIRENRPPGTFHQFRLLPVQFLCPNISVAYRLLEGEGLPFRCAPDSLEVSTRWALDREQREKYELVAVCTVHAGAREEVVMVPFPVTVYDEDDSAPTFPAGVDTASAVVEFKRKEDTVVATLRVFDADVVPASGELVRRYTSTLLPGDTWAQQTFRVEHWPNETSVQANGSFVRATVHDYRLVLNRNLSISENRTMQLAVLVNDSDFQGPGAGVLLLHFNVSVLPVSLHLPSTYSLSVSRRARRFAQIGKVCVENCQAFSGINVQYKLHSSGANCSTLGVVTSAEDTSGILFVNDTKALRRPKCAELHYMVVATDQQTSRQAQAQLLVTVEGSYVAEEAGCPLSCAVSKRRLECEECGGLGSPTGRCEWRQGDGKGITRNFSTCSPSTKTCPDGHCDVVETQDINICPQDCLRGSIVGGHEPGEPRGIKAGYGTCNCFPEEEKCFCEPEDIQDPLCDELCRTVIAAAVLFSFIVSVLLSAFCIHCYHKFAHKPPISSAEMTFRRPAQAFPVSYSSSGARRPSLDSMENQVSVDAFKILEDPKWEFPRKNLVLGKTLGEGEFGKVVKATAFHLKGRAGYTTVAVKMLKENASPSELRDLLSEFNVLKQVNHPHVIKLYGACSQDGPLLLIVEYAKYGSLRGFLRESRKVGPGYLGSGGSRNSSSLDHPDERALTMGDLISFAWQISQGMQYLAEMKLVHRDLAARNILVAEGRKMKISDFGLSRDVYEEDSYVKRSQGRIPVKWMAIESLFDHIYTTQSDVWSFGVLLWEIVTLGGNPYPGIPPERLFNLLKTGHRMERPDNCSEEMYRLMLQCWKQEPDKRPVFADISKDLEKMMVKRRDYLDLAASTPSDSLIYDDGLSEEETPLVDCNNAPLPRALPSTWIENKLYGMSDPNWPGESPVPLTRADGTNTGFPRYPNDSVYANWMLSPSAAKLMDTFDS
For assay [7], the target named is Calcium/calmodulin-dependent protein kinase type 1G (Homo sapiens) (UniProt Q96NX5). Description: Inhibition of CAMK1G at 1 uM. The procedure, abridged:
(§2)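 Ambit KINOMEscan screen at a single concentration across a 250–400 kinase panel, recorded as percent inhibition. Selectivity was expressed as S(90), the fraction of kinases inhibited >90%.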

In assay [8] the target is T2, Protein kinase C epsilon type (Homo sapiens) (UniProt Q02156).
T2 sequence (whole entry): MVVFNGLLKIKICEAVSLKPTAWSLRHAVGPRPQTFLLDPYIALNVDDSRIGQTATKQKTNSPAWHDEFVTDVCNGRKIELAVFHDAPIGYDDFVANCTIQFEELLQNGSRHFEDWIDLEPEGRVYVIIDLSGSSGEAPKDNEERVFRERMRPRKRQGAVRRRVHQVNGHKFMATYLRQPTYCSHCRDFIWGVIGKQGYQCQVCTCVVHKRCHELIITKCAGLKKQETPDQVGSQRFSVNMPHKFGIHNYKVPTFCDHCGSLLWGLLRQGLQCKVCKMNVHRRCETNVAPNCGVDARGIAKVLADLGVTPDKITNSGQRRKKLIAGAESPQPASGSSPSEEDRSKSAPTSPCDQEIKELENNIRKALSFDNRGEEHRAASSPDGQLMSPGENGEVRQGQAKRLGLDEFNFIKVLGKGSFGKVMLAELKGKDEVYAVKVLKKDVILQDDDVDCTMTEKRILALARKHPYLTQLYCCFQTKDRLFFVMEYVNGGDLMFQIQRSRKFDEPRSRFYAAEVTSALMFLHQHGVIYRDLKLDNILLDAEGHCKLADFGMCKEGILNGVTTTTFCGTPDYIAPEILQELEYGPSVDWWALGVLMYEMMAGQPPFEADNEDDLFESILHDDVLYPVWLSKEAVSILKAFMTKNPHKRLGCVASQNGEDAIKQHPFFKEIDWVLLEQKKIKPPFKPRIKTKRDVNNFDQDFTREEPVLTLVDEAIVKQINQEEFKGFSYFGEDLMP
Put plainly: Inhibition of PRKCE at 1 uM.

The target of assay [9] is T3, cAMP-dependent protein kinase catalytic subunit PRKX (Homo sapiens) (UniProt P51817).
T3 sequence (whole entry): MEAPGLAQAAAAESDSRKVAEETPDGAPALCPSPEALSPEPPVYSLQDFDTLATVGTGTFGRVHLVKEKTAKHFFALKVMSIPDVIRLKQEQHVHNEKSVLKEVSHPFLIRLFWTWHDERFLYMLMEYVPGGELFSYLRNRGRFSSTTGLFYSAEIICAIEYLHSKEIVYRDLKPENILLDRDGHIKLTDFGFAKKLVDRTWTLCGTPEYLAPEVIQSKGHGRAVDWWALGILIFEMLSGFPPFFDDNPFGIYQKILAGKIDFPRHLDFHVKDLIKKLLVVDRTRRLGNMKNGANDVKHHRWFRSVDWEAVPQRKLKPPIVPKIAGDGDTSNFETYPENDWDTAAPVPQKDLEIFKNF
Description: Inhibition of PRKX at 1 uM.

For assay [10], the target named is AP2-associated protein kinase 1 (Homo sapiens) (UniProt Q2M2I8). Description: Inhibition of AAK1 at 1 uM. The method in brief: as §2
Sequence of AP2-associated protein kinase 1 (Homo sapiens) (Q2M2I8 whole entry, looked up): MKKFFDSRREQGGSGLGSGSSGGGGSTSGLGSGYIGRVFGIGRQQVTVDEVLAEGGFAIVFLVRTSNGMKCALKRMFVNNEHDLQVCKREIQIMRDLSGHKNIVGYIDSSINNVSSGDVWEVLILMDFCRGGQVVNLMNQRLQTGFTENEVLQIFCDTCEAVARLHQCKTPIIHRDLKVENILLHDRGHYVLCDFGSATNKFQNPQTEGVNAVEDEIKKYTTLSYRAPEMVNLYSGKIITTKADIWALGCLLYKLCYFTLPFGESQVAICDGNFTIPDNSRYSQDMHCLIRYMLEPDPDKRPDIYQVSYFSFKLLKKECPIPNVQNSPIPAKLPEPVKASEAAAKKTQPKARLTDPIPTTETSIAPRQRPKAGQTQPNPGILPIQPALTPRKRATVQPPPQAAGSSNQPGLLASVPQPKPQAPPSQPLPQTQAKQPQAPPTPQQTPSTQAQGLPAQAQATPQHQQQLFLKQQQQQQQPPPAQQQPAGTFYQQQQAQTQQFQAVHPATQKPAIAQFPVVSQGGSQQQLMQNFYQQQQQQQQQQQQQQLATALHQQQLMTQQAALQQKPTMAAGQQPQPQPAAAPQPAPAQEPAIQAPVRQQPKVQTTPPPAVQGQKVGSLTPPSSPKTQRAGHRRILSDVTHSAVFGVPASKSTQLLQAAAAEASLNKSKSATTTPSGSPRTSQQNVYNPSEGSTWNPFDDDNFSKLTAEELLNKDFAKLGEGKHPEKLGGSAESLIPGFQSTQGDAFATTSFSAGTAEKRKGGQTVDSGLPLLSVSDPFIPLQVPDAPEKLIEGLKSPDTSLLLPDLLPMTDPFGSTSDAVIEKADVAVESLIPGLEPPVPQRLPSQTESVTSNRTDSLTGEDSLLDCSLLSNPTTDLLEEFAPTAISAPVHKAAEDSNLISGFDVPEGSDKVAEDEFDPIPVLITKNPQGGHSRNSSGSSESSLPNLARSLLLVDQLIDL

Sequence of Calcium/calmodulin-dependent protein kinase type 1G (Homo sapiens) (Q96NX5 whole entry): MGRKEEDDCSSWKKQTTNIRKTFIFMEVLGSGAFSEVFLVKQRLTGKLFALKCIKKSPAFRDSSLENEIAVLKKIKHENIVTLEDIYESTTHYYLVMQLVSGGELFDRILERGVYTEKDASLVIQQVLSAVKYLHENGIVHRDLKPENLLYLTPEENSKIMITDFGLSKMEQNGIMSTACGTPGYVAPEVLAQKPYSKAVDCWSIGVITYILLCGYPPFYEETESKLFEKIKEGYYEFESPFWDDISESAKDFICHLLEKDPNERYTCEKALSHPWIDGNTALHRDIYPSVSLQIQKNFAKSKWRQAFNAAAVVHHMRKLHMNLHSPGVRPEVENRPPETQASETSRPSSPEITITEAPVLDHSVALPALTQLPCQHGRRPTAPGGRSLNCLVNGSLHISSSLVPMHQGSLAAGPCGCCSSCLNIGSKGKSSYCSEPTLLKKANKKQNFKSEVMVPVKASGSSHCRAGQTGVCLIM
Sequence of Fibroblast growth factor receptor 2 (Homo sapiens) (P21802 22-821 limits assumed): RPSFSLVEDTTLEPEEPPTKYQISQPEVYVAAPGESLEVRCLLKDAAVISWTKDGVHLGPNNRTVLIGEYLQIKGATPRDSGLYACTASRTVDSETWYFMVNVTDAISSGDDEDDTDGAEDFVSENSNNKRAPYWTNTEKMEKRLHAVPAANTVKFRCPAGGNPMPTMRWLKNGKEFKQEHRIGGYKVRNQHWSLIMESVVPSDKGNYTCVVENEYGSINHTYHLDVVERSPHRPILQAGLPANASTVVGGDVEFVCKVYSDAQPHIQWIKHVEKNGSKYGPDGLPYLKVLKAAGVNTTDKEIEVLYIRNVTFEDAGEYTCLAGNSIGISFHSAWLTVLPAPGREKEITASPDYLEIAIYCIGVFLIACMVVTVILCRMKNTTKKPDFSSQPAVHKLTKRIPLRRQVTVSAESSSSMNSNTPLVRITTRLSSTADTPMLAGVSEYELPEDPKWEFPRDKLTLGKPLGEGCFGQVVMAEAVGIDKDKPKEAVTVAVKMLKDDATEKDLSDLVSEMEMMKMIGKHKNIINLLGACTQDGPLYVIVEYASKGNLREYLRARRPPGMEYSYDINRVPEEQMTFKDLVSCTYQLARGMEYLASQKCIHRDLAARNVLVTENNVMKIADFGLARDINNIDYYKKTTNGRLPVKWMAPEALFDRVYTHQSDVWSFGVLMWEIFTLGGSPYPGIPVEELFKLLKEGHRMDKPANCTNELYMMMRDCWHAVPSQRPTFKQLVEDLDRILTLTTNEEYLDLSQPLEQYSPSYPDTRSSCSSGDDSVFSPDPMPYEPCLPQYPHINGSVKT

A word on the inhibition: it is the percentage by which the read-out fell short of the control. On to `FC(F)(F)c1ccc(Cl)cc1CN1CCNc2ncc(-c3ccnc(N4CCNCC4)c3)cc21`, for which the inhibition in assay [1] was 98%; in assay [2] it was less than 50%; in assay [3] it was less than 50%; in assay [4], less than 50%; in assay [5] it was less than 50%; in assay [6] it was 77%. Moreover, the inhibition in [7], in [8], in [9] and in assay [10] was less than 50% throughout.

As to `CN1CCN(c2ccc(-c3cnc4c(c3)N(Cc3cc(Cl)ccc3Cl)CCN4)cn2)CC1`, the inhibition in assay [1] is 93%; in assay [2], less than 50%; in assay [3], less than 50%; in assay [4], less than 50%; in [5], less than 50%; in [6] it was less than 50%. In addition, the inhibition in assay [7], in assay [8], in [9] and in assay [10] was less than 50% in each case.

As for `COC1CCN(C(=O)c2ccc(-c3cnc4c(c3)N(Cc3cc(Cl)ccc3C(F)(F)F)CCN4)cc2)CC1`, the inhibition in assay [2], in assay [4], in [5], in [6], in assay [7] and in [9] was less than 50% each time. In [10], the inhibition was less than 50%.

In the case of `O=C(c1ccc(-c2cnc3c(c2)N(Cc2cc(Cl)ccc2C(F)(F)F)CCN3)cc1)N1CCCCC1`, the inhibition in assay [2], in assay [4], in [5], in assay [6], in assay [7] and in [9] was less than 50% each time. This compound also registered an inhibition in [10] of less than 50%.

Regarding `O=C(O)c1ccc(-c2cnc3c(c2)N(Cc2cc(Cl)ccc2C(F)(F)F)CCN3)cc1`, the inhibition in assay [2], in [4], in [5], in assay [6], in assay [7] and in assay [9] was less than 50% in each case. For the same compound, the inhibition in assay [10] is less than 50%.

For the compound `CN1CCN(c2ccc(-c3cnc4c(c3)N(Cc3cc(F)ccc3F)CCN4)cn2)CC1`, the inhibition was 80% in assay [1]; less than 50% in assay [2]; less than 50% in assay [3]; less than 50% in [4]; less than 50% in assay [5]; less than 50% in assay [6]. Further, the inhibition in assay [7], in [8], in assay [9] and in assay [10] was less than 50% in each case.

`O=C(c1ccc(-c2cnc3c(c2)N(Cc2cc(Cl)ccc2C(F)(F)F)CCN3)cc1)N1CCC(N2CCCC2)CC1`: the inhibition in assay [2], in assay [4], in assay [5], in assay [6], in assay [7] and in assay [9] was less than 50% throughout. Also, the inhibition in assay [10] is less than 50%.

Turning to `CN1CCN(c2ccc(-c3cnc4c(c3)N(Cc3c(F)ccc(F)c3Cl)CCN4)cn2)CC1`, the inhibition in assay [1] is 70%; in assay [2], less than 50%; in [3], less than 50%; in assay [4], less than 50%; in assay [5] it was less than 50%; in assay [6], less than 50%. In addition, the inhibition in [7], in assay [8], in assay [9] and in assay [10] was less than 50% throughout.

Turning to `CC(=O)N1CCN(c2cc(-c3cnc4c(c3)N(Cc3cc(Cl)ccc3C(F)(F)F)CCN4)ccn2)CC1`, the inhibition in assay [1] is 93%; in assay [2], less than 50%; in [3], less than 50%; in assay [4], less than 50%; in [5] it was less than 50%; in assay [6], less than 50%. For the same compound, the inhibition in assay [7], in assay [8], in assay [9] and in assay [10] was less than 50% each time.

On to `CN1CCN(c2ccc(-c3cnc4c(c3)N(Cc3cc(Cl)ccc3C(F)(F)F)CCN4)cn2)CC1`, for which the inhibition is 92% in assay [1]; less than 50% in assay [2]; less than 50% in assay [3]; less than 50% in assay [4]; less than 50% in assay [5]; less than 50% in assay [6]. Besides, the inhibition in [7], in [8], in assay [9] and in [10] was less than 50% in each case.
